Only some compounds are listed: those with a hit (about 4.5% of all), similar ones and a draw of the others.
Mdm2 ligase inh – Mdm2 E3 ligase (human) inhibition; Q00987; cell-based MDM2 ubiquitination luciferase reporter, 2 h; 0 = plate control, 100 = twice control, blank-subtracted; signal enhancement, % at 5 µM; 0.11% of 210,000 active; AID 1230;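 active means signal enhancement of 30% or more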;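 further: luminescence tracks abundance of the self-degrading MDM2-luciferase fusion protein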
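Assay system: stable mammalian line carrying autodegrading MDM2–luciferase fusion reporter; Input: 2000 cells in each well; Compound dosing: single-point 5 µM; Schedule: 2 h compound exposure at 37 °C; Signal: SteadyLite luciferase luminescence after 15 min room-temperature reagent incubation; Evaluation: % luminescence enhancement versus blank-corrected plate control mean; Benchmarks: plate controls and plate blanks.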
STAT1 activator – increases IFN-gamma driven STAT1 reporter signal | NIH 3T3 STAT1-luciferase reporter, luminescence; 100% = IFN-gamma alone, no compound | activation (% of control), % at 5.5 µM | 2.6% of 200,000 active | AID 932;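 active means activation above the screen-wide mean activation plus 3 SD, cut at about 130% in these data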;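 further: raw ratio to IFN-gamma control signal so 100% means no change and 0% no light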
PERK inhibitor – blocks human PERK kinase | Q9NZJ5 | CHO PERK-DD fusion, SEAP luminescence translation reporter | inhibition, % at 5.6 µM | 0.17% of 220,000 active;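 active means inhibition above the mean inhibition of all tested compounds plus 3 SD, set separately per screening campaign, cut at about 2.9% in these data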;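 further: PERK kinase domain activated by AP20187 dimerizer at 100 nM; 0% = DMSO with dimerizer and 100% = rapamycin at 8.4 µM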
Target sequence (Q9NZJ5 whole entry, looked up, the tested form may be a part): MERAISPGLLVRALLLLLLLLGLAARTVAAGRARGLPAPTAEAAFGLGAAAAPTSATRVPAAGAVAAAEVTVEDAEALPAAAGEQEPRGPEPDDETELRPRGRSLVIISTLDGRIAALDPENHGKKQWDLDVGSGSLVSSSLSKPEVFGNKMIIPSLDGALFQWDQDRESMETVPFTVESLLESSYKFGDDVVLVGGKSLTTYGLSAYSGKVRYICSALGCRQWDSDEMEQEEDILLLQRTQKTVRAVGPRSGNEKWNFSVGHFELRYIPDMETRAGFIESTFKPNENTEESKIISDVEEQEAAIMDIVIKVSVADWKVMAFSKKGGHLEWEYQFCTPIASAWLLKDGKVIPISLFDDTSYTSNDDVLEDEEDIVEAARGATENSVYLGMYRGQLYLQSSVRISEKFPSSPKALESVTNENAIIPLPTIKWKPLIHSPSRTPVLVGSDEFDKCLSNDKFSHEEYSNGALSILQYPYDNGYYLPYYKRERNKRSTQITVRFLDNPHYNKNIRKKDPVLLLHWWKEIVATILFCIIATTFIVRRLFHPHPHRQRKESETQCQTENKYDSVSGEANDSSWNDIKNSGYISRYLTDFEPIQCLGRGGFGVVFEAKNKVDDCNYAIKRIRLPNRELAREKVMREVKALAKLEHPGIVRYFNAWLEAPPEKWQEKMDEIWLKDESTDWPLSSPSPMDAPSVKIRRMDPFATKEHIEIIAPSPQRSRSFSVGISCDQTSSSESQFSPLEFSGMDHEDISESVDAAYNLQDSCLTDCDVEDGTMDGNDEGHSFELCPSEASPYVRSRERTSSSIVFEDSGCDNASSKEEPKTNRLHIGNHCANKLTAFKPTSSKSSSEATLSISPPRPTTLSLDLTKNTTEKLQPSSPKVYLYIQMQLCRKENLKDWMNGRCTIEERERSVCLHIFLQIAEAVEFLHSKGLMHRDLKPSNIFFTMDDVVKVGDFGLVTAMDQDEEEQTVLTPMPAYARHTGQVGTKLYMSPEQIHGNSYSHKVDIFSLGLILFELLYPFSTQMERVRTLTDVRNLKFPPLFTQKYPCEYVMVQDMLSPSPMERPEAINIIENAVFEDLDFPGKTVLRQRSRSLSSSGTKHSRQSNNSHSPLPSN
AHR activator – activators of human aryl hydrocarbon receptor. activation, % at 5 µM. AHR-responsive luciferase reporter cells, luminescence. 2.5% of 320,000 active. P35869; in the data active means activation above about 47%;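 further: 0% = vehicle wells and 100% = reference agonist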
APP 5'UTR act – APP 5'UTR luciferase reporter activation; activation, % at 2 µM; 1% of 190,000 active; SH-SY5Y APP 5'UTR luciferase reporter, luminescence; zero percent = DMSO vehicle wells;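 active means activation above a set limit, based on mean plus 3 SD of controls, cut at about 140% in these data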
NF-kB neuron act – NF-kB expression increase, human neuronal cells; 1.6% of 190,000 active; fold change at 12.5 µM; NF-kB reporter expression; hits give high values; in the data active means fold change above about 3.3
* marks the source's active call; other numbers are inactive results; x = no result given.

SMILES | Mdm2 ligase inh | STAT1 activator | PERK inhibitor | AHR activator | APP 5'UTR act | NF-kB neuron act
CCN(CC)c1ccc(/C=N/N2CCN(Cc3ccccc3)CC2)c(O)c1 | -15.5 | 96.7 | 0.2 | 8.7 | 7.1 | 1.27
O=C(O)c1ccccc1NN=C1CCCCC1 | -11.1 | 138.3* | 0.7 | 18.3 | 125.3 | 3.39*
Clc1cc(Br)ccc1OCCOCCN1CCCC1 | x | x | x | 1.4 | x | x
O=c1oc2ccc3ccccc3c2cc1-c1nc2ccccc2o1 | x | 102.2 | 1.0 | 41.3 | -0.7 | x
Oc1ccccc1CNc1ccc(Br)cn1 | -19.0 | 111.7 | 1.2 | -0.8 | 71.3 | 5.38*
O=C(COc1ccc(Br)cc1Cl)c1ccc[nH]1 | -7.8 | 136.8* | -0.3 | 0.1 | 57.8 | 3
O=C(c1cc2ccccc2o1)N1CCN(c2cccc(Cl)c2)CC1 | x | x | x | 1.5 | x | x
Cc1cc(C(=O)COC(=O)c2ccc[nH]c2=O)c(C)n1-c1ccccc1F | -56.0 | x | -0.5 | 7.0 | x | x
COCCNC(=O)/C(C#N)=C/c1cccc(/C=C(\C#N)C(=O)NCCOC)c1 | 69.8* | 104.1 | 0.3 | 3.3 | 0.6 | 2.2
O=C(CCc1nnc(-c2ccccc2)o1)NCC1CCN(C2CCCC2)CC1 | -27.9 | 98.0 | 2.3 | 2.6 | 12.7 | 1.14
CC(C)C(NS(=O)(=O)c1cccc(C(F)(F)F)c1)C(=O)N1CCc2ccccc2C1 (stereo unspecified) | x | x | x | 2.2 | x | x
c1ccc(-c2cc3ccccc3cn2)cc1 | x | x | x | 37.0 | x | x
COc1ccc(CNC(=O)C2CCC(CNS(=O)(=O)c3ccccc3)CC2)cc1 (stereo unspecified) | x | x | x | 1.8 | x | x
Cc1cc(C)cc(NC(=O)C(=S)NCc2ccccc2)c1 | -4.6 | 100.1 | 2.9* | 3.9 | 4.6 | 1.04
O=C(/C=C/c1cccs1)c1ccc(N2CCOCC2)cc1 | -64.0 | 119.8 | 0.1 | -0.3 | 235.8* | 3.24
CCNc1nc(NCC)n2c(SCC(=O)Nc3ccc(NC(C)=O)cc3)nnc2n1 | x | x | x | -1.9 | x | x
COc1ccccc1-c1c(C)nn2c(-c3ccccc3)cc(C)nc12 | -5.4 | x | -1.3 | 4.4 | x | x
COc1cccc(/C=N/n2c(COc3ccccc3)n[nH]c2=S)c1 | x | x | x | 3.2 | x | x
CSc1nc2ccc(NC(=O)c3ccc(=O)[nH]c3)cc2s1 | x | x | x | 4.4 | x | x
S=c1[nH]c(-c2ccccc2)cn1/N=C/c1ccccc1Br | -4.8 | 119.8 | -0.5 | 62.4* | 20.0 | 0.92
O=C(COc1ccc(Br)cc1Br)NC1CCCC1 | -28.7 | 140.9* | -0.1 | -7.5 | 52.9 | 2.73
COc1ccc(/C=N/Nc2nnc(-c3ncc[nH]3)c3ccccc23)cc1 | -19.4 | 142.5* | -0.7 | 61.5* | 65.1 | 0.94
O=C(Nn1c(-c2ccccc2)nc2ccccc2c1=O)c1cccs1 | 4.2 | 100.0 | 1.0 | 51.0* | -1.7 | 1.28
Cc1cc(C(=O)Cn2nnc3ccccc3c2=O)c(C)n1-c1ccccc1F | -27.8 | 129.4* | -1.1 | -5.0 | 197.4* | 1.66
O=C(c1ccc(Cl)c(Cl)c1)c1cnc(Nc2ccccc2)s1 | -5.4 | 95.0 | 0.7 | 0.6 | 0.7 | 1.16
SMILES | Mdm2 ligase inh | STAT1 activator | PERK inhibitor | AHR activator | APP 5'UTR act | NF-kB neuron act
CN1C(=O)/C(=C/C=C2\SCCN2C)N(C)C1=S | 5.2 | 132.1* | 1.5 | x | 74.8 | 5.26*
O=C(NCc1ccc(Cl)cc1)c1cnn2ccccc12 | -13.4 | 131.0* | 1.0 | 3.1 | 77.2 | 2.35
O=C(c1ccc(-c2ccc([N+](=O)[O-])cc2)o1)N1CCCCC1 | -43.2 | 128.3 | -0.4 | -4.8 | 180.0* | 4.78*
CC(C)c1cccc(C(C)C)c1OC(=O)[C@H]1OC(c2ccc(Br)cc2)=C[C@@H]1c1ccc(Br)cc1 | x | x | x | -1.7 | x | x
Cn1ccnc1SCC(=O)Nc1cc(F)ccc1F | x | x | x | 20.1 | x | x
Cc1ccc(SCC(=O)Nc2nccs2)cc1 | -16.8 | 99.4 | 1.4 | 1.5 | 26.7 | 1.8
NS(=O)(=O)c1ccc(-c2ccc(/C=N/Nc3ccc(C(=O)O)cc3)o2)cc1 | -8.9 | x | 3.0* | 0.2 | x | x
Cn1nc(-c2ccccc2)c(C(=O)Nc2ccc(Cl)cc2)c1Cl | -5.5 | 108.7 | 0.1 | 0.7 | -24.3 | 2.38
Clc1cccc(Cl)c1/C=C/c1nc2ccccc2[nH]1 | -3.7 | 142.6* | 0.1 | 7.6 | 163.9* | 7.15*
Brc1ccc(-c2nnc3sc(CNCc4ccc5c(c4)OCO5)cn23)cc1 | -3.8 | 96.4 | 0.9 | 65.4* | 11.7 | 0.96
Cc1cccc(-c2noc(CNC(=O)c3ccoc3C)n2)c1 | x | x | x | 1.8 | x | x
COc1ccc(N2C(=O)CC(Sc3ccccc3C(=O)O)C2=O)c([N+](=O)[O-])c1 (stereo unspecified) | -1.7 | 96.2 | -0.6 | 0.2 | -27.6 | 1.16
O=c1[nH]c2cc3c(cc2cc1CN(CCc1ccccc1)Cc1nnnn1CC1CCCO1)OCO3 (stereo unspecified) | -24.1 | 96.9 | 0.5 | 45.3 | 13.1 | 1.06
CCCOc1ccc(N2C(=O)CC(NCc3cccs3)C2=O)cc1 (stereo unspecified) | 2.5 | 99.1 | 0.8 | 0.1 | -8.7 | 1.01
CCOc1ccc(NC(=O)c2ccc(OC)cc2)cc1 | -13.2 | 116.9 | 1.5 | -1.0 | 68.2 | 1.94
O=C(O)c1cccc(-n2cccc2/C=C/[N+](=O)[O-])c1 | -9.8 | x | 3.2* | 2.8 | x | x
COc1cccc2cc(-c3cn4cccc(C)c4n3)c(=O)oc12 | x | 136.0* | 0.4 | 36.0 | 57.4 | x
Cc1nn(CC(=O)N2CCCCCC2)c(=O)c2cc3occc3n12 | x | x | x | 0.8 | x | x
CC(=O)Nc1ccc(N/C=C(\C=O)c2nc3ccccc3o2)cc1 | -1.2 | 98.2 | 1.6 | 13.7 | -20.3 | 1.25
Cc1cccc(Nc2nc(N)c(C#N)c(CC#N)c2C#N)c1 | -8.5 | 100.2 | -1.2 | 49.7* | 3.0 | 1.06
CN(CCC#N)C(=O)COC(=O)[C@H](Cc1ccccc1)N1C(=O)c2ccccc2C1=O | x | x | x | 53.6* | x | x
CC1CCCC(C)N1/N=C/c1cccc(Br)c1 (stereo unspecified) | x | x | x | 0.7 | x | x
CC(/C=N/NC(=O)c1ccco1)=C\c1ccccc1 | -45.2 | 108.3 | 0.0 | -0.5 | 160.9* | 5.91*
O=[N+]([O-])c1ccccc1COc1ccc(Cl)c2cccnc12 | x | x | x | 72.5* | x | x
COc1ccc(-c2cc(C(=O)N3CCCCC3)no2)cc1OC | -0.4 | 131.9* | -0.1 | 8.3 | 46.5 | 1.87
Cc1cccc(/C=C/c2nc3ccccc3c(=O)[nH]2)c1 | -40.0 | 120.6 | -0.2 | -4.3 | 92.4 | 6.3*
COc1ccc(OCCOC(=O)c2[nH]c(C)c(C(C)=O)c2C)cc1 | 3.5 | 88.7 | -0.3 | 3.0 | -4.0 | 5.77*
O=C(Nc1ccc2ccccc2c1)c1cccnc1 | -6.7 | 137.0* | 0.5 | 51.7* | 125.4 | 5.01*
Cc1ccc(-n2cc(C(=O)c3ccc(F)cc3)nn2)cc1Cl | -76.8 | 139.3* | 0.7 | 2.2 | 72.4 | 3.11
